ChEMBL document CHEMBL1145479, “Tigecycline Efflux as a Mechanism for Nonsusceptibility in Acinetobacter baumannii” (2007)
≈ marks a conversion by molar mass, not a printed value.

Legend:
Acinetobacter baumannii [1] = assay: Antimicrobial activity against Acinetobacter baumannii A24D after 4 days in presence of efflux pump inhibitor phenyl-arginine-beta-naphthylamide by broth microdilution method; type: functional; conditions: 96 h
Acinetobacter baumannii [2] = assay: Antimicrobial activity against Acinetobacter baumannii A24 by broth microdilution method; type: functional
Acinetobacter baumannii [3] = assay: Antimicrobial activity against Acinetobacter baumannii A24C after 4 days by broth microdilution method; type: functional; conditions: 96 h
Acinetobacter baumannii [4] = assay: Antimicrobial activity against Acinetobacter baumannii D54 by broth microdilution method; type: functional
Acinetobacter baumannii [5] = assay: Antimicrobial activity against Acinetobacter baumannii A24B after 4 days by broth microdilution method; type: functional; conditions: 96 h
Acinetobacter baumannii [6] = assay: Antimicrobial activity against Acinetobacter baumannii A24A after 4 days by broth microdilution method; type: functional; conditions: 96 h
Acinetobacter baumannii [7] = assay: Antimicrobial activity against Acinetobacter baumannii A24D after 4 days by broth microdilution method; type: functional; conditions: 96 h
Acinetobacter baumannii [8] = assay: Antimicrobial activity against Acinetobacter baumannii A24 in presence of efflux pump inhibitor phenyl-arginine-beta-naphthylamide by broth microdilution method; type: functional
Acinetobacter baumannii [9] = assay: Antimicrobial activity against Acinetobacter baumannii C75 by broth microdilution method; type: functional
Acinetobacter baumannii [10] = assay: Antimicrobial activity against Acinetobacter baumannii B46 in presence of efflux pump inhibitor phenyl-arginine-beta-naphthylamide by broth microdilution method; type: functional
Acinetobacter baumannii [11] = assay: Antimicrobial activity against Acinetobacter baumannii B46 by broth microdilution method; type: functional
Acinetobacter baumannii [12] = assay: Antimicrobial activity against Acinetobacter baumannii C75 in presence of efflux pump inhibitor phenyl-arginine-beta-naphthylamide by broth microdilution method; type: functional
Acinetobacter baumannii [13] = assay: Antimicrobial activity against Acinetobacter baumannii A24 in presence of efflux pump inhibitor phenyl-arginine-beta-naphthylamide by agar dilution method; type: functional
Acinetobacter baumannii [14] = assay: Antimicrobial activity against Acinetobacter baumannii A24D after 4 days in presence of efflux pump inhibitor phenyl-arginine-beta-naphthylamide by agar dilution method; type: functional; conditions: 96 h
How it was run: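 Tigecycline MIC determined by agar dilution on Mueller-Hinton agar containing PABN, for bacteria from the final day of growth. PABN was dissolved in water as a 25 mg/ml stock and added to agar cooled to 50°C.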

Acinetobacter baumannii [15] = assay: Antimicrobial activity against Acinetobacter baumannii A24D after 4 days by agar dilution method; type: functional; conditions: 96 h
How it was run: (§1)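 Fresh cultures were passaged overnight on tigecycline-containing Mueller-Hinton II agar, boiled before inoculation to prevent tigecycline oxidative degradation. […] Inoculum was 0.5 McFarland. Tigecycline MICs were recorded daily by agar dilution.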

Acinetobacter baumannii [16] = assay: Antimicrobial activity against Acinetobacter baumannii A24B after 4 days by agar dilution method; type: functional; conditions: 96 h; how it was run: as §1
Acinetobacter baumannii [17] = assay: Antimicrobial activity against Acinetobacter baumannii B46 in presence of efflux pump inhibitor phenyl-arginine-beta-naphthylamide by agar dilution method; type: functional
Acinetobacter baumannii [18] = assay: Antimicrobial activity against Acinetobacter baumannii C75 by agar dilution method; type: functional
How it was run: (§2)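 Tigecycline MIC first estimated by Etest, then confirmed by agar dilution on Mueller-Hinton II agar. Strains were grown in LB broth.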

Acinetobacter baumannii [19] = assay: Inhibition of AdeABC multidrug efflux pump in Acinetobacter baumannii C75 assessed as ethidium bromide accumulation at 100 uM; design: scale not given: the % may be the effect or the level left
How it was run: (§3)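 Overnight cells pelleted and resuspended to A600 0.2 in sodium phosphate buffer pH 7.0, with ethidium bromide at 2 μg/ml final. Incubated 420 s, then CCCP (protonophore) added at 100 μM final for a further 180 s. Fluorescence read at ex 530/em 600 nm, cell-only background subtracted, and expressed as percent increase in accumulation after CCCP.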

Acinetobacter baumannii [20] = assay: Antimicrobial activity against Acinetobacter baumannii D54 by agar dilution method; type: functional
How it was run: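 Tigecycline MIC screened by Etest and confirmed by agar dilution on Mueller-Hinton II agar; strains cultivated in LB broth.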

Acinetobacter baumannii [21] = assay: Antimicrobial activity against Acinetobacter baumannii A24C after 4 days by agar dilution method; type: functional; conditions: 96 h; how it was run: as §1
Acinetobacter baumannii [22] = assay: Inhibition of AdeABC efflux pump protein in Acinetobacter baumannii A24 assessed as ethidium bromide accumulation at 100 uM; design: scale not given: the % may be the effect or the level left; how it was run: as §3
Acinetobacter baumannii [23] = assay: Antimicrobial activity against Acinetobacter baumannii B46 by agar dilution method; type: functional; how it was run: as §2
Acinetobacter baumannii [24] = assay: Inhibition of AdeABC efflux pump protein in Acinetobacter baumannii D54 assessed as ethidium bromide accumulation at 100 uM; design: scale not given: the % may be the effect or the level left; how it was run: as §3
Acinetobacter baumannii [25] = assay: Inhibition of AdeABC efflux pump protein in Acinetobacter baumannii B46 assessed as ethidium bromide accumulation at 100 uM; design: scale not given: the % may be the effect or the level left; how it was run: as §3
Acinetobacter baumannii [26] = assay: Antimicrobial activity against Acinetobacter baumannii C75 in presence of efflux pump inhibitor phenyl-arginine-beta-naphthylamide by agar dilution method; type: functional
Acinetobacter baumannii [27] = assay: Antimicrobial activity against Acinetobacter baumannii A24A after 4 days by agar dilution method; type: functional; conditions: 96 h; how it was run: as §1
Acinetobacter baumannii [28] = assay: Inhibition of AdeABC efflux pump protein in Acinetobacter baumannii A24D assessed as ethidium bromide accumulation at 100 uM; design: scale not given: the % may be the effect or the level left
How it was run: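 Overnight cells were pelleted and resuspended to A600 0.2 in sodium phosphate buffer, pH 7.0. Ethidium bromide was added at 2 μg/ml final and incubated 420 s. CCCP was then added at 100 μM final for a further 180 s. Fluorescence was read at ex 530 / em 600 nm, with cell-only background subtracted. The value is the percent increase in accumulation after CCCP.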

Acinetobacter baumannii [29] = assay: Antimicrobial activity against Acinetobacter baumannii A24 by agar dilution method; type: functional; how it was run: as §2

SMILES | MIC (Acinetobacter baumannii [1]) [µg/mL] | MIC (Acinetobacter baumannii [2]) [µg/mL] | MIC (Acinetobacter baumannii [3]) [µg/mL] | MIC (Acinetobacter baumannii [4]) [µg/mL] | MIC (Acinetobacter baumannii [5]) [µg/mL] | MIC (Acinetobacter baumannii [6]) [µg/mL] | MIC (Acinetobacter baumannii [7]) [µg/mL] | MIC (Acinetobacter baumannii [8]) [µg/mL] | MIC (Acinetobacter baumannii [9]) [µg/mL] | MIC (Acinetobacter baumannii [10]) [µg/mL] | MIC (Acinetobacter baumannii [11]) [µg/mL] | MIC (Acinetobacter baumannii [12]) [µg/mL] | other results
NC[C@H]1O[C@H](O[C@H]2[C@H](O)[C@@H](O[C@H]3O[C@H](CO)[C@@H](O)[C@H](N)[C@H]3O)[C@H](N)C[C@@H]2N)[C@H](N)C[C@@H]1O [TOBRAMYCIN] | 8 | 4 (≈ 8.56 µM) | 6 (≈ 12.8 µM) | 0.75 (≈ 1.6 µM) | 4 (≈ 8.56 µM) | 3 (≈ 6.42 µM) | 16 (≈ 34.2 µM) | 3 | 16 (≈ 34.2 µM) | 16 | 24 (≈ 51.3 µM) | 6 | 
CO/N=C(\C(=O)N[C@@H]1C(=O)N2C(C(=O)[O-])=C(C[N+]3(C)CCCC3)CS[C@H]12)c1csc(N)n1 [CEFEPIME] | 1 |  | 16 (≈ 33.3 µM) | 1.5 (≈ 3.12 µM) | 12 (≈ 25 µM) | 12 (≈ 25 µM) | 16 (≈ 33.3 µM) | 3 | > 256 | 128 | > 256 | 16 | 
CC(C)(O/N=C(\C(=O)N[C@@H]1C(=O)N2C(C(=O)[O-])=C(C[n+]3ccccc3)CS[C@H]12)c1csc(N)n1)C(=O)O [CEFTAZIDIME] | 32 | > 256 | > 256 | 4 (≈ 7.32 µM) | > 256 | > 256 | > 256 | 96 | 192 (≈ 351 µM) | 8 | 96 (≈ 176 µM) | 8 | 
CN(C)c1cc(NC(=O)CNC(C)(C)C)c(O)c2c1C[C@H]1C[C@H]3[C@H](N(C)C)C(O)=C(C(N)=O)C(=O)[C@@]3(O)C(O)=C1C2=O [TIGECYCLINE] |  |  |  |  |  |  |  |  |  |  |  |  | MIC (Acinetobacter baumannii [13]): 2 µg/mL; MIC (Acinetobacter baumannii [14]): 2 µg/mL; MIC (Acinetobacter baumannii [15]): 24 µg/mL (≈ 41 µM); MIC (Acinetobacter baumannii [16]): 2 µg/mL (≈ 3.41 µM); MIC (Acinetobacter baumannii [17]): 1 µg/mL; MIC (Acinetobacter baumannii [18]): 16 µg/mL (≈ 27.3 µM); Activity (Acinetobacter baumannii [19]): 206%; MIC (Acinetobacter baumannii [20]): 0.125 µg/mL (≈ 0.213 µM); MIC (Acinetobacter baumannii [21]): 6 µg/mL (≈ 10.2 µM); Activity (Acinetobacter baumannii [22]): 52%; MIC (Acinetobacter baumannii [23]): 4 µg/mL (≈ 6.83 µM); Activity (Acinetobacter baumannii [24]): 31%; Activity (Acinetobacter baumannii [25]): 115%; MIC (Acinetobacter baumannii [26]): 4 µg/mL; MIC (Acinetobacter baumannii [27]): 2 µg/mL (≈ 3.41 µM); Activity (Acinetobacter baumannii [28]): 114%; MIC (Acinetobacter baumannii [29]): 2 µg/mL (≈ 3.41 µM)
CN(C)c1ccc(O)c2c1C[C@H]1C[C@H]3[C@H](N(C)C)C(O)=C(C(N)=O)C(=O)[C@@]3(O)C(O)=C1C2=O [MINOCYCLINE] | 8 | 32 (≈ 69.9 µM) | 16 (≈ 35 µM) | 0.125 (≈ 0.273 µM) | 16 (≈ 35 µM) | 12 (≈ 26.2 µM) | 32 (≈ 69.9 µM) | 2 | 2 (≈ 4.37 µM) | 0.25 | 0.25 (≈ 0.546 µM) | 1 | 
O=C(O)c1cn(C2CC2)c2cc(N3CCNCC3)c(F)cc2c1=O [CIPROFLOXACIN] | 128 | 256 (≈ 773 µM) | 256 (≈ 773 µM) | 0.25 (≈ 0.754 µM) | 256 (≈ 773 µM) | 256 (≈ 773 µM) | 512 (≈ 1550 µM) | 128 | 512 (≈ 1550 µM) | 128 | 128 (≈ 386 µM) | 256 | 
CCN1CCN(C(=O)N[C@@H](C(=O)N[C@@H]2C(=O)N3[C@@H]2SC(C)(C)[C@@H]3C(=O)O)c2ccccc2)C(=O)C1=O [PIPERACILLIN] | 1 | 16 (≈ 30.9 µM) | 16 (≈ 30.9 µM) | 16 (≈ 30.9 µM) | 12 (≈ 23.2 µM) | 12 (≈ 23.2 µM) | 24 (≈ 46.4 µM) | 3 | 48 (≈ 92.7 µM) |  | 256 (≈ 495 µM) | 8 | 
O=C(N[C@H](CO)[C@H](O)c1ccc([N+](=O)[O-])cc1)C(Cl)Cl [CHLORAMPHENICOL] | 4 | 16 (≈ 49.5 µM) | 96 (≈ 297 µM) | 0.25 (≈ 0.774 µM) | 96 (≈ 297 µM) | 96 (≈ 297 µM) | 16 (≈ 49.5 µM) | 12 | 32 (≈ 99 µM) | 8 | 32 (≈ 99 µM) | 8 | 
C[C@@H](O)[C@H]1C(=O)N2C(C(=O)O)=C(SCCNC=N)C[C@H]12 [IMIPENEM ANHYDROUS] | 0.064 | 0.38 (≈ 1.27 µM) | 0.19 (≈ 0.635 µM) | 0.125 (≈ 0.418 µM) | 0.125 (≈ 0.418 µM) | 0.125 (≈ 0.418 µM) | 0.5 (≈ 1.67 µM) | 0.032 | 1.5 (≈ 5.01 µM) | 0.25 | 1.5 (≈ 5.01 µM) | 0.125 | 
C[C@@H](O)[C@H]1C(=O)N2C(C(=O)O)=C(S[C@@H]3CN[C@H](C(=O)N(C)C)C3)[C@H](C)[C@H]12 [MEROPENEM] | 0.094 | 1 (≈ 2.61 µM) | 0.75 (≈ 1.96 µM) | 0.25 (≈ 0.652 µM) | 0.75 (≈ 1.96 µM) | 0.75 (≈ 1.96 µM) | 2 (≈ 5.22 µM) | 0.094 | 4 (≈ 10.4 µM) | 0.25 | 4 (≈ 10.4 µM) | 0.125 | 
